Assays:
UMUC3 [1] = assay: Photosensitizing activity in human UMUC3 cells assessed as reduction in cell viability pretreated with compound for 24 hrs followed by light irradiation at 1 J/cm2 and measured after 48 hrs by MTT assay; type: functional, cell-based; details: UMUC3, light or radiation study
Summary of the method: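 Cells plated 0.01x10⁶ to 0.05x10⁶ cells/ml and allowed to adhere 24 h before photosensitizer was added, top dose 1600 nM with 2-fold serial dilutions. Plates received no light (0 J/cm²) or 1 J/cm² at 565 mW, 15 cm spot. After 48 h, MTT added for 3 h, formazan solubilized in DMSO and read at 570 nm; IC₅₀ fitted from dose-response.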

[2] = Drug uptake in human CFSE-stained HN-121 cells assessed as increase in drug retention at 1.6 uM in medium with 10% FBS followed by 48 hrs chase period by inverted fluorescence microscopic analysis; type: ADME, cell-based; details: hn-121, 48 h
[3] = Drug uptake in liver of iv dosed SCID mouse xenografted with UMUC3 cells by fluorescence imaging analysis; details: in vivo
[4] = Drug uptake in liver of SCID mouse xenografted with FaDu cells at 0.47 to 0.125 micromol/kg, iv pretreated with compound followed by light irradiation at a dose of 135 J/cm2 and 75 mW/cm2 and measured at 24 hrs by IVIS analysis; type: ADME, organism-based; details: in vivo, dose 0.47-0.125 µmol/kg
Summary of the method: (§1)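 Female SCID mice bearing FaDu tumors 4–5 mm in diameter, 3 per group. PS in 1% Tween80/5% dextrose given iv at 0.47, 0.25 or 0.125 μmol/kg. IVIS whole-body fluorescence imaged at several time points; average radiant efficiency measured in tumor, liver and skin.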

HN-85-1-3 = assay: Photodynamic therapy in human HN-85-1-3 cells assessed as degradation of EGFR treated with compound followed by diode laser irradiation at 3 J/cm2 by immunoblot analysis; type: functional, cell-based
Summary of the method: (§2)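 Primary HN-85-1-3 tumor epithelial cells loaded with graded PS doses; uptake quantified by fluorescence before light. Dishes irradiated at 37°C with 665 nm diode laser, 6 mW/cm², 3 J/cm² total. Cells lysed in RIPA immediately after light; STAT3 crosslinking and EGFR analysed by SDS-PAGE immunoblot.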

[5] = Drug uptake in tumor of iv dosed SCID mouse xenografted with human UMUC3 cells by fluorescence imaging analysis; type: ADME, organism-based, Neoplasm; details: in vivo
[6] = Drug uptake in tumor of SCID mouse xenografted with human UMUC3 cells at 0.25 micromol/kg, iv pretreated with compound followed by light irradiation at a dose of 135 J/cm2 and 75 mW/cm2 measured after 2 to 8 hrs by IVIS analysis; type: ADME, organism-based, Neoplasm; details: in vivo, time 2-8 hrs, dose 0.25 µmol/kg
Summary of the method: (§3)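 Female SCID mice with UMUC3 flank/shoulder tumors, 3 per group. PS in 1% Tween80/5% dextrose given iv at 0.47, 0.25 or 0.125 μmol/kg. Whole-body fluorescence imaging by IVIS at several times after injection; average radiant efficiency measured in tumor, liver and skin.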

FaDu [7] = assay: Photodynamic antitumor activity against human FaDu cells xenografted in SCID mouse assessed as cure rate at 0.125 micromol/kg, iv pretreated with compound followed by light irradiation at a dose of 135 J/cm2 and 75 mW/cm2 measured for 60 days post dose relative to control; type: functional; details: dose 0.125 µmol/kg; time 60 day
Summary of the method: (§4)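 FaDu-bearing female SCID mice (5 per group per experiment) given iv PS at 0.47, 0.25 or 0.125 μmol/kg in Tween80/dextrose. Tumors irradiated 24 h post-injection at 665 nm, 135 J/cm², 75 mW/cm². Tumor growth measured daily for 60 days, with euthanasia above 400 mm³. Cure taken as tumor-free at day 60; survival analysed by log-rank test.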

[8] = Photosensitizing activity in human HN-85-1-3 cells assessed as induction of STAT3 cross-linking pretreated with compound followed by diode laser irradiation at 3 J/cm2 by immunoblot analysis (reference value: 0 %); type: functional; summary of the method: as §2
[9] = Drug uptake in human HNT1 cells at 3.2 uM incubated for 30 mins in DMEM media with 10% FBS followed by […] in compound-free medium by inverted fluorescence microscopic analysis; type: ADME, cell-based; details: hnt1, 0.5 h, in the assay text read “in serum-free medium” for “in DMEM media with 10% FBS”
Summary of the method: (§5)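 Confluent HNT1 cultures (passage 116) given 3.2 μM PS for 30 min in serum-free medium, then 5 h in serum-containing medium with PS, then 15 h chase in serum medium without PS. Fluorescence recorded at 100X with varied camera exposures and quantified digitally; pixel signal normalized to time and cell number.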

[10] = Drug uptake in skin of iv dosed SCID mouse xenografted with human UMUC3 cells by fluorescence imaging analysis; type: ADME, organism-based, Skin of body; details: in vivo
UMUC3 [11] = assay: Photodynamic antitumor activity against human UMUC3 cells xenografted in SCID mouse assessed as tumor retention at 0.47 micromol/kg, iv pretreated with compound followed by light irradiation at a dose of 135 J/cm2 and 75 mW/cm2 measured at day 60 post dose relative to control; type: functional; details: dose 0.47 µmol/kg; time 60 day
Summary of the method: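 UMUC3-bearing female SCID mice given iv PS in 1% Tween80/5% dextrose. Mice restrained and tumors irradiated at 665 nm, 135 J/cm² over 30 min at 75 mW/cm², at the time of maximal tumor uptake. Tumor regrowth measured daily for 60 days; mice euthanized above 400 mm³. Cure plotted as survival curves and compared by log-rank (Mantel-Cox) test.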

FaDu [12] = assay: Photodynamic antitumor activity against human FaDu cells xenografted in SCID mouse assessed as cure rate at 0.25 micromol/kg, iv pretreated with compound followed by light irradiation at a dose of 135 J/cm2 and 75 mW/cm2 measured after 60 days post dose relative to control; type: functional; details: dose 0.25 µmol/kg; time 60 day; summary of the method: as §4
[13] = Drug uptake in skin of iv dosed SCID mouse xenografted with UMUC3 cells by fluorescence imaging analysis; details: in vivo
[14] = Drug uptake in tumor of SCID mouse xenografted with human UMUC3 cells assessed as drug accumulation at 0.47 micromol/kg, iv pretreated with compound followed by light irradiation at a dose of 135 J/cm2 and 75 mW/cm2 measured after 6 hrs by IVIS analysis; type: ADME, organism-based, Neoplasm; details: in vivo, dose 0.47 µmol/kg; summary of the method: as §3
[15] = Drug uptake in tumor of iv dosed SCID mouse xenografted with UMUC3 cells by fluorescence imaging analysis; details: in vivo
[16] = Drug uptake in human HNT1 cells at 3.2 uM incubated for 30 mins in serum free medium followed by […] in compound-free medium by inverted fluorescence microscopic analysis; type: ADME, cell-based; details: hnt1, 0.5 h; summary of the method: as §5
FaDu [17] = assay: Photodynamic antitumor activity against human FaDu cels xenografted in SCID mouse assessed as cure rate at 0.47 micromol/kg, iv pretreated with compound followed by light irradiation at a dose of 135 J/cm2 and 75 mW/cm2 and measured at 24 hrs post dose relative to control; type: functional; details: dose 0.47 µmol/kg; summary of the method: as §4
[18] = Drug uptake in skin of SCID mouse xenografted with FaDu cells at 0.47 to 0.125 micromol/kg, iv pretreated with compound followed by light irradiation at a dose of 135 J/cm2 and 75 mW/cm2 and measured at 24 hrs by IVIS analysis; type: ADME, organism-based, Skin of body; details: in vivo, dose 0.47-0.125 µmol/kg; summary of the method: as §1

In the case of `CCC1=C(C)c2cc3[nH]c(cc4nc(c5c6[nH]c(cc1n2)c(C)c6C(=O)C5)[C@@H](CCC(=O)OC)[C@@H]4C)c(C)c3C(C)OCc1cccc(C#Cc2cccc(Nc3ncnc4cc(OCCOC)c(OCCOC)cc34)c2)c1` (some centres undefined), the IC50 (UMUC3 [1]) is reported as 59.4 nM, the Drug uptake [2] is reported as “Active” and the Drug uptake [3] is reported as “Active”. The Drug uptake [4] was “Active”, the Activity (HN-85-1-3) was “Dose-dependent effect” and the Drug uptake [5] was “Active”. For the same compound, the Drug uptake [6] was “Active”, the Activity (FaDu [7]) was 0% and the Activity [8] was 0.5%. For the same compound, the Drug uptake [9] was “Active”, the Drug uptake [10] was “Active” and the Activity (UMUC3 [11]) was 74%. The Activity (FaDu [12]) was 80%, the Drug uptake [13] was “Active” and the Drug uptake [14] was “Active”. For the same compound, the Drug uptake [15] was “Active”, the Drug uptake [16] was “Active” and the Activity (FaDu [17]) was 92%. For the same compound, the Drug uptake [18] was “Active”.

Source: ChEMBL document CHEMBL4732136, “Synthesis, Tumor Specificity, and Photosensitizing Efficacy of Erlotinib-Conjugated Chlorins and Bacteriochlorins: Identification of a Highly Effective Candidate for Photodynamic Therapy of Cancer” (J Med Chem, 2021)
